Structures are written as SMILES. Out of some 2,500 compounds screened, about 460 (18%) were called active. Not all results are given here. A number with no mark means an inactive call.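 The calls were made as follows: active = mean activation above a cutoff of low control average plus 3 SD from the earlier screen (cut at about 12% in these data); inactive = the rest.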

A short description of the test: compound fluorescence interference without thin filaments, confirmation, artefact control for cardiac RTF calcium sensitizer project, biochemical (AID 504382). The conditions noted are these: IANBD fluorescence interference counterscreen, buffer, EC20 Ca2+; at 7.2 µM; hits give high values; scaled: EC20 calcium 0, EC100 calcium 100. The method in brief:
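Technique: fluorescence, 480/540 nm / Medium: MOPS-based buffer with KCl, MgCl2, EGTA, NTA, DTT, pH 7.2 / Probe or stimulus: calcium at EC20 level, 0.472 mM final / Repeats: triplicate wells per compound / Times: 15 min compound exposure at 25 °C / Measure: compound fluorescence interference relative to control well signal range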
Take `CCN(CC)c1ccc2cc(-c3nc(-c4cc5ccccc5oc4=O)cs3)c(=O)oc2c1`: the fluorescence artifact activation was -0.03%.
In the case of `COc1cc(/C=C/C(=O)/C=C(O)/C=C/c2ccc(O)c(OC)c2)ccc1O`, the fluorescence artifact activation is 110% (active).
The value for `O=C(CC1SC(N2CCCCC2)=NC1=O)Nc1ccc(C(=O)NCc2ccccc2)cc1` (centres undefined) was 3.4%; that for `CCOC(=O)c1cc2c(s1)-c1ccccc1CC2` was 0.55%.
As to `O=C1S/C(=C\c2ccc(N3CCOCC3)o2)C(=O)N1Cc1c(F)cccc1Cl`, the fluorescence artifact activation was 226% (active).
Consider `COc1ccc(NC(=O)NS(=O)(=O)c2ccc(C)cc2)cn1`, for which the fluorescence artifact activation was 0.39%.
The value for `O=C(/C=C/c1cccc(F)c1)Nc1cc(S(=O)(=O)N2CCOCC2)ccc1N1CCCC1` was 0.02%; that for `Cc1cc(C)nc(NS(=O)(=O)c2ccc(NC(=O)CSc3nc4ccccc4[nH]3)cc2)n1` was 0.03%.
With `CN1CC=C2C(C#N)=C(N)C(C#N)(C#N)C(CCc3ccccc3)C2C1` (centres undefined) the figure was 12.7% (active); with `CCN1CC=C2C(C#N)=C(N)C(C#N)(C#N)C(CCc3ccccc3)C2C1` (centres undefined), 0.03%; with `COc1ccc(-c2cc(C3CC3)nc(SCC(=O)c3cccs3)c2C#N)cc1`, 0.1%.
For `Cc1nccc(-c2cccc(N/N=C(\C#N)C(=O)c3ccccc3)c2)n1`, the fluorescence artifact activation is -0.02%.
With `CCN1C(=O)/C(=C\C=C2/C=CC=CN2CC)SC1=S` the figure was 104% (active).
The value for `CC(C)(C)c1ccc(C(=O)N/C(=C\c2cccs2)C(=O)NCc2ccco2)cc1` was 0.07%.
With `CCCCc1ccc(NC(=O)N2CCNC(=O)C2CC(=O)Nc2ccsc2C(=O)OC)cc1` (centres undefined) the figure was -0.11%; with `Cn1c(=O)cc(SCC(=O)NCC2COc3ccccc3O2)c2ccccc21` (centres undefined), 0.03%; with `COC(=O)C1CCN(C(=O)CN2C(=O)c3ccccc3S2(=O)=O)CC1`, 818% (active).
On to `CC[C@@]1(O)C(=O)OCc2c1cc1n(c2=O)Cc2cc3c(CN(C)C)c(O)ccc3nc2-1`, for which the fluorescence artifact activation was 6.14%.
In the case of `Cc1ccc(CN2CCN(Cc3ccc(-n4cccn4)cc3C)CC2CCO)cc1` (centres undefined), the fluorescence artifact activation is 37.2% (active).
The value for `NC(=O)CC[C@@H]1NC(=O)[C@H](Cc2ccc(O)cc2)NC(=O)c2cc([N+](=O)[O-])cc(F)c2OCC[C@@H](C(N)=O)NC1=O` was 0.02%; that for `COc1ccc(-c2c(C#N)c(N)nc3sc(C(=O)c4ccccc4)c(N)c23)cc1` was 0.01%.
As to `CCN(CC)c1ccc(/C=C(\C#N)C(N)=S)cc1`, the fluorescence artifact activation is 16.2% (active).
As to `CC(C)(C)C1(O)CC(C(F)(F)F)=NN1C(=O)CCCc1ccccc1` (centres undefined), the fluorescence artifact activation is 0.13%.
With `O=c1[nH]c2ccc(N=Cc3c(O)ccc4cc(Br)ccc34)cc2[nH]1` the figure was -0.04%; with `CN(C)C(CNC(=O)c1cccc(S(=O)(=O)N(C)C)c1)c1ccccc1` (centres undefined), 4.02%; with `Cc1cc(C)c2c(SC(C)C)nc(N)nc2n1`, 5.3%.
Take `COc1ccc(CN2CCC(=O)N([C@H](CO)c3ccccc3)CC2)cc1`: the fluorescence artifact activation was 6.01%.
The value for `CCn1nc(-c2ccccc2)c2nc3ccccc3nc21` was 4.1%; that for `CCOC(=O)Cc1csc(NC(=O)c2sc3nc4cc(C)ccc4cc3c2N)n1` was 19% (active).
For the compound `CCOC(=O)/C(=C\C=C1/Sc2ccccc2N1CC)C(C)=O`, the fluorescence artifact activation was 0.04%.
In the case of `Cn1c(C(=O)NCCCN2CCCCCC2)cc2c(=O)n(C)c3ccccc3c21`, the fluorescence artifact activation was 3.34%.
Turning to `Cc1nn(C)c(NC(=O)c2ccccc2Cl)c1Cl`, the fluorescence artifact activation was 18.7% (active).
The value for `CC1CC1c1ccc(/C=C(\C#N)C(=O)Nc2cccc(Cl)c2Cl)o1` (centres undefined) was 4%.
Take `COc1ccc(C2C(C(=O)c3ccccc3)N3c4ccccc4C=CC3C2[N+](=O)[O-])cc1` (centres undefined): the fluorescence artifact activation was 10.3%.
With `O=C(N1CCOCC1)N1CCN(c2ccc(F)cc2)CC1` the figure was 0.02%; with `Cc1cc(=O)oc(C)c1C(=O)Nc1ccc2ncccc2c1`, 0.24%.
Turning to `C[C@H](CO)N1C[C@H](C)[C@@H](CN(C)C(=O)Nc2ccc(F)cc2)Oc2ccc(NS(C)(=O)=O)cc2C1=O`, the fluorescence artifact activation was 0.09%.
The value for `O=C(CSc1nc2ccccc2s1)c1cc2ccccc2o1` was 6.22%; that for `O=C1NC2=C(C(=O)CCC2)C(c2ccccc2Cl)N1` (centres undefined) was 0.2%.
As for `COC(=O)c1sccc1Oc1ccc(Cl)cc1N1C(=O)CCC1=O`, the fluorescence artifact activation was 0.03%.
For the compound `CCN(CC)c1ccc(/C=C2\C(=N)N3N=C(CC(=O)N4CCOCC4)SC3=NC2=O)cc1`, the fluorescence artifact activation was 0.25%.
Take `CCN=C(NC#N)SCc1c(F)cccc1Cl`: the fluorescence artifact activation was 0.17%.
With `Cc1ccc(/C=C2/NC(=O)N(Cc3ccccc3)C2=O)s1` the figure was 0.01%; with `CC(=O)Nc1ccc(N2C(=O)c3cccc4c(O)ccc(c34)C2=O)cc1`, 0.2%.
As for `CC1(C)c2ccccc2N2CC(=O)N(CC(N)=O)C21C` (centres undefined), the fluorescence artifact activation is 20.9% (active).
The value for `CC(C)(ONC(=O)Nc1ccccc1Cl)C(=O)O` was 314% (active).
Regarding `C=CCn1c(SCC(=O)Nc2nccs2)nnc1-c1ccco1`, the fluorescence artifact activation was 0.29%.
As to `CCCn1c(=O)c(C(=O)NNC(=O)c2ccccc2[N+](=O)[O-])c(O)c2ccccc21`, the fluorescence artifact activation was 5.02%.
On to `C=CCN1C(=O)c2ccccc2NC1c1cc(Br)cs1` (centres undefined), for which the fluorescence artifact activation is 7.88%.
With `CC1=N/C(=C/c2ccc([N+](=O)[O-])cc2)C(=O)N1c1ccc(Cl)cc1Cl` the figure was 0.01%; with `CC(=O)Nc1ccccc1`, -0.1%.
The value for `COc1cc(OC)c(OC)cc1/C=C/C(=O)c1ccc(NS(=O)(=O)c2ccc(C)cc2)cc1` was 0.29%.
With `O=C(NC1CCCCC1)c1cc2nc3c(c(C(F)(F)F)n2n1)CCCC3`, the fluorescence artifact activation was 7.01%.
Take `CC(Oc1ccc(F)cc1)C(=O)Nc1sc2c(c1C(=O)NCc1cccnc1)CCCC2` (centres undefined): the fluorescence artifact activation is 9.94%.
Turning to `Cc1cc(C)n(-c2ccc(C(=O)O)cc2)n1`, the fluorescence artifact activation was 0.39%.
The value for `COc1ccc(C(=O)N/N=C/c2sc3ccccc3c2O)cc1` was 1.31%.
Consider `C[C@H]1CN([C@@H](C)CO)C(=O)c2cccc(NC(=O)c3nc4ccccc4s3)c2O[C@H]1CN(C)C(=O)Nc1ccc(F)cc1`, for which the fluorescence artifact activation was 0.31%.
With `CC1CC(C)CN(C(=O)Cn2c(-c3nonc3N)nc3ccccc32)C1` (centres undefined) the figure was 0.07%.
Consider `COc1cc2c(cc1OC)-c1cc3ccc4c(c3c[n+]1CC2)OCO4`, for which the fluorescence artifact activation is 0.19%.

Source of the values: PubChem BioAssay AID504382 (The Scripps Research Institute Molecular Screening Center, 2011).
